CHOP inhibitor – CHOP inhibition in unfolded protein response; inhibition, % at 10 µM; CHO-K1 CHOP-promoter luciferase, tunicamycin-induced, 15-18 h; AID 2732; 3.8% of 220,000 active;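 active = compounds that reduced the stress-induced luciferase reporter signal by more than about 70% of percent inhibition, limit read from the data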;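 note: 0% = tunicamycin plus vehicle and 100% = wells without tunicamycin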
CHOP UPR activ – activators of apoptotic arm of unfolded protein response (CHOP); CHO-CHOP luciferase reporter, UPR activation, luminescence; percent of tunicamycin response over DMSO baseline; activation, % at 10 µM; 0.34% of 330,000 active;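 active = at 10 µM dose, activation of 40% or more, normalized to positive control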;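 note: 100% = tunicamycin at 10 µg/mL and 0% = DMSO alone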
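Material: CHO-CHOP cells, stable luciferase reporter of PERK-eIF2a-CHOP signalling; quantity: 500 reporter cells seeded per well; buffer or medium: F12 medium containing 10% fetal bovine serum; compound: one dose, 10 µM in 0.5% DMSO; incubation: 6 h compound treatment, 37 °C; measured by: Steady-Glo luciferase luminescence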
Jurkat NFkB inh – lowers PMA/ionomycin-induced NF-kB signal in Jurkat cells. PMA/ionomycin-induced NF-kB luciferase reporter, luminescence. AID 435003. 0.53% of 330,000 active. inhibition, % at 4 µM; in the data active = inhibition above about 50%
697 NFkB inh – inhibitors of the PMA/ionomycin-induced NF-kB reporter in 697 B cells; 697 B-cell NF-kB luciferase reporter, 16 h; inhibition, % at 4 µM; 0.33% of 330,000 active; in the data active = inhibition above about 35%
UPR XBP1 act – activators of adaptive arm of unfolded protein response (XBP1) | 0.33% of 330,000 active | CHO-XBP1 luciferase reporter, IRE1-XBP1 UPR activation, luminescence; percent of tunicamycin response, DMSO as zero | activation, % at 20 µM | AID 463104;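 active = versus positive control, 20 µM dose yields 30% or more activation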;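 note: 100% = tunicamycin at 10 µg/mL and 0% = DMSO only wells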
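Material: CHO-XBP1 cells stably carrying IRE1-XBP1-driven luciferase reporter / Amount: 1000 cells per well / Compound: 20 µM, 1% DMSO / Times: 6 h treatment, 37 °C / Detection: luciferase luminescence / Measure: % activation of reporter signal versus tunicamycin and DMSO controls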
* = called active by the depositor; nt = not tested or not shown. The full list was thinned out, with hits kept by preference.

SMILES	CHOP inhibitor	CHOP UPR activ	Jurkat NFkB inh	697 NFkB inh	UPR XBP1 act
CC(=O)c1ccc(S(=O)(=O)Nc2cccc(-c3ccc4nncn4n3)c2)cc1	-7	-2	-5	0	2
N#C/C(=C\c1ccc(O)c(O)c1)C(=O)N1CCc2ccccc21	nt	175*	19	-32	11
CC(SC1=NCCS1)C(=O)Nc1nnc(-c2ccc(Br)cc2)s1 (configuration not stated)	86*	11	-11	-46	1
Cc1ccccc1-c1nc(CS(=O)(=O)CC(=O)Nc2cc(F)ccc2F)c(C)o1	78*	-1	9	-4	-1
Cc1ccc(NC(=O)COC(=O)c2ccc3c(c2)C(=O)N(CCc2ccccc2)C3=O)c(C)c1	78*	0	2	16	0
c1ccc(OCc2noc(CN3CC[C@@H]4CCCC[C@H]4C3)n2)cc1	75*	0	-10	-5	1
Cn1c2ccccc2c(=O)c2c(=O)n(Cc3ccco3)c(-c3ccc(C(C)(C)C)cc3)nc21	89*	3	10	15	0
O=C(NC1CC1)c1ccc2c(c1)N(Cc1ccccc1)CCS2	nt	-1	-4	-4	-2
CC(C)(Oc1ccc(Cl)cc1)C(=O)OCC(=O)Nc1ncc(Cl)cc1Cl	75*	-2	7	16	-2
CCc1cccc(NC(=O)C2CCCN(S(=O)(=O)c3cccs3)C2)c1 (configuration not stated)	nt	-1	-21	-44	1
CCN(CC)CCN(C(=O)c1cc2c(ccc3ccccc32)oc1=O)c1nc2cc3c(cc2s1)OCCO3	nt	19	-74	-93	210*
Cc1ccc(C(=O)CSc2nnc3c4ccccc4nc(C(C)(C)C)n23)cc1	70*	-2	22	-32	-2
COCCN1CCN(C(=O)c2cc(COc3cncc(Cl)c3)on2)CC1	nt	0	8	-1	-2
Cc1ccc(C(C)C)c(OCC(O)CN(C)Cc2ccccc2)c1 (configuration not stated)	nt	1	-10	15	-3
COc1ccccc1N1CCN(C(=O)c2ccc(C(C)(C)C)cc2)CC1	96*	0	-1	-23	-1
Nc1nonc1C(=O)NCCNCc1c(OCc2ccccc2F)ccc2ccccc12	73*	-1	7	-1	1
CC(=O)c1ccc(-n2nnnc2SCC(=O)Nc2sc(C)c(C)c2C#N)cc1	81*	2	-9	10	2
O=C(C[C@@H]1C/C=C\C[C@H](Cc2ccc(F)cc2)C(=O)OC[C@H]2CCCN2C1=O)NCCO	nt	1	12	4	-3
Cc1cccc(Nc2nc(N)c([N+](=O)[O-])c(NCc3ccco3)n2)c1	96*	6	47	-65	3
Cc1ccc(-c2nc3n(n2)Cc2ccccc2-3)cc1	25	-5	-73	-236	-2
Cc1ccc(N2CC(C(=O)Nc3nnc(SCC(=O)Nc4nc(C)cs4)s3)CC2=O)cc1 (configuration not stated)	71*	1	-5	-2	3
CC(=O)Nc1c(O)c2cccc3c2n(c1=O)CCC3	nt	0	4	-3	3
COc1cnc(-c2cccc(C(F)(F)F)c2)[nH]c1=O	36	0	15	16	-3
CC(C)CC(NS(=O)(=O)c1ccccc1)C(=O)O (configuration not stated)	15	-1	0	10	0
O=C(NC1CCCCCC1)c1c2c(nc3ccccc13)CCN(Cc1ccccc1)C2	27	-1	0	-15	0
COc1ccccc1CNC(=O)c1ccc2nc3[nH]c4ccccc4c3nc2c1	100*	12	-17	-41	8
N#CCOC(=O)C1CCN(S(=O)(=O)c2ccc3c(c2)OCCO3)CC1	nt	0	-1	11	-1
CCOC(=O)C1CCN(C(=O)COC(=O)Cc2ccc(Cl)cc2)CC1	nt	0	-8	14	-5
CC(C)CC(=O)O/N=C1\C(=O)N(Cc2ccc(Cl)cc2)c2ccc([N+](=O)[O-])cc21	90*	1	15	1	1
O=S(=O)(NCc1c(Cl)cccc1Oc1ccccc1)c1ccc(F)cc1	-8	0	0	2	-2

Compound activity from PubChem BioAssay.
